Data: ChEMBL document CHEMBL4513216, “Probing the Open Global Health Chemical Diversity Library for Multistage-Active Starting Points for Next-Generation Antimalarials” (ACS Infect Dis, 2020)

assay: Toxicity liver stage against HepG2, at 10uM; type: cell-based; parameters: test concentration 10 uM, cell line HepG2-A16-CD81EGFP; settings: human, HepG2-A16-CD81EGFP cells; read-out: INHIBITION
Outline: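 Uninfected HepG2-A16-CD81EGFP cells, 3 × 10^3 per well, 1536-well, plated on prespotted compound at 10 μM final, parasite-free screening media added to match infected plates; puromycin 10 μM positive, DMSO 0.5% negative; run in parallel with 48 h PbLuc assay at 37 °C, 5% CO2; viability by CellTiter-Glo luminescence, normalized to controls.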

| Compound | cytotoxicity at 10 µM |
| --- | --- |
| COCc1ccc(CN[C@H]2C[C@@H](Cc3cc(CCO)on3)C2(C)C)o1 | -1.68% |
| Cc1ccc(Oc2ncccc2C(=O)N(C)CCCN(C)C)cc1 | 1.73% |
| CC(=O)N1N=C(c2ccccc2)OC1C(=O)NCCN(C(C)C)C(C)C (stereo unspecified) | 0.238% |
| COCCNC(=O)Cn1ccc2cccc(OC)c21 | -45.8% |
| O=C(Cn1ncc2c(c1=O)CCCC2)Nc1cccc2[nH]ccc12 | 3.16% |
| Cc1ccc(NC(=O)Cn2ncc(SCC(N)=O)c(Cl)c2=O)cc1 | -16.9% |
| CCOc1ccc(S(=O)(=O)NCCc2ccc(N(C)C)cc2)cc1F | -3.56% |
| CN1CCCC(C(=O)N2CCC(Oc3ncccn3)CC2)C1 (stereo unspecified) | -5.2% |
| COc1cc(C(=O)N2CCO[C@H]3[C@H](OCC4CC4)CC[C@@H]32)ccc1F | 9.32% |
| CC(C)N1CCc2ncn(C(C)C)c2C1C(=O)NCCN1CCCC1 (stereo unspecified) | 3.11% |
| CCOc1ncnc2c1CCN(S(=O)(=O)CC)CC2 | 3.79% |
| Cc1ccc(N2Cc3c(CN(C)C)nn(C)c3C2)nn1 | 2.47% |
| COc1cc(N2C[C@H]3OCC[C@H]3[C@H](C(=O)N3CCCC3)C2)ncn1 | 4.99% |
| Cn1cc(CN2CCC3(CC2)COC(COc2ccccn2)C3)cn1 (stereo unspecified) | 0.719% |
| O=C(c1c(F)cccc1F)N1CCOCC1 | 5.33% |
| Nc1nccc(C2CCN(c3cnccn3)C2)n1 (stereo unspecified) | 1.43% |
| Cc1cccc(C)c1Nc1noc2c1CN(C(=O)c1ccn(C)n1)CC2 | 5.69% |
| Cc1nc(NC2CCOCC2)cc(C2CCN2S(C)(=O)=O)n1 (stereo unspecified) | 2.31% |
| Cc1noc(C)c1CCC(=O)NCC1(O)CCCN(c2ccccn2)C1 (stereo unspecified) | -3.95% |
| Cc1cc(N2CCC(Cc3ncccn3)C2)ncn1 (stereo unspecified) | 0.146% |
| Cc1ccc(-c2nnc(CNC(=O)c3cccnc3)o2)cn1 | -2.72% |
| Cc1noc(C)c1C(=O)N1CCCCC1c1cc(C)n2ccnc2n1 (stereo unspecified) | 15.8% |
| NCCn1nc(C2CCN(C(=O)Cc3ccccc3)C2)c2nccnc21 (stereo unspecified) | -15.9% |

| Compound | cytotoxicity at 10 µM |
| --- | --- |
| CN1CC(c2cc(O)nc(NCc3ccccc3Cl)n2)CC1=O (stereo unspecified) | -20.2% |
| CNC(=O)C1(c2cnccn2)CCCN1C(=O)c1ccccc1C (stereo unspecified) | -16.5% |
| COCC(=O)Nc1ccc(N2CCC(OC)CC2)c(C(F)(F)F)c1 | -0.0399% |
| COc1ccc(N(C)C(=O)C2CN(C)CCO2)cc1F (stereo unspecified) | -41.8% |
| Cn1ccnc1CN1CCCCC1c1nc(-c2ccccc2)no1 (stereo unspecified) | -47.5% |
| O=C1CCCCN1CSc1nnnn1-c1ccc(Cl)cc1 | -48.4% |
| Cn1ccc(CNC(=O)Nc2ccc(S(=O)(=O)C(F)F)cc2)c1 | 5.93% |
| CN(C)CCN(C)S(=O)(=O)CC1CCOCC1 | -5.38% |
| CC(C)(C)c1ccc2c(c1)CCN2C(=O)c1ccc(=O)[nH]n1 | 2.87% |
| COC(C(=O)NCc1c(C)nc2cc(=O)[nH]n2c1C)c1ccccc1 (stereo unspecified) | 0.493% |
| CNC(=O)NCC(=O)Nc1ccccc1N1CCc2ccccc21 | 2.46% |
| Cn1cnc(S(=O)(=O)N2CCCc3c(F)cc(F)cc32)c1Cl | 0.333% |
| Cc1nc(CN2CCCC2Cn2ccnc2C(C)C)nc2ccccc12 (stereo unspecified) | -56.8% |
| CSc1ccccc1NC(=O)CCN1CCC(C(=O)N(C)C)CC1 | 6.47% |
| O=C(c1cc(-n2cccn2)ccn1)N1CCOc2ncccc21 | -0.554% |
| Cc1csc(CN(CC2CCCO2)C(=O)c2cccnc2C)n1 (stereo unspecified) | 0.459% |
| COc1cccc(CC(=O)N2CCN(c3cccc(C)c3)C(C)C2)c1 (stereo unspecified) | 8.63% |
| CC(=O)NCCCSC1CCCN(c2ccccc2F)C1=O (stereo unspecified) | -0.906% |
| Cc1cc(Br)oc1C(=O)N1CCCN(CC(N)=O)CC1 | 0.71% |
| O=C(NCCNc1ncccn1)c1cnc(-c2ccccc2)nc1 | 12.1% |
| COc1ccc(C(CNC(=O)c2cnc(C)cn2)N2CCOCC2)cc1 (stereo unspecified) | 3.04% |
| CCc1ncc2c(n1)CN(Cc1nnc(C(C)C)o1)CC2 | -4.54% |
| CC(COc1ccccc1F)NC(=O)N[C@@H]1C=C[C@H](CO)C1 (stereo partly specified) | 3.53% |

| Compound | cytotoxicity at 10 µM |
| --- | --- |
| NC(=O)c1cccc(CN2CCOC(Cn3cccn3)C2)c1 (stereo unspecified) | -2.69% |
| Cn1cc(CNc2ccc(CCN3CCC(C(N)=O)CC3)cc2)cn1 | -6.21% |
| Cc1cnn(-c2cccc(N3CCCC3)n2)c1 | -6.26% |
| O=C(CCc1cncc(F)c1)NS(=O)(=O)c1ccc(F)cc1F | -7.49% |
| Cc1cc(CNc2ccc(C(F)(F)F)cc2)no1 | -54% |
| Cc1nn(C)c(N2CCOCC2)c1CNC1CCCCNC1=O (stereo unspecified) | 5.84% |
| CCN(CC1CCOC1)C(=O)c1cn2ccc(C)cc2n1 (stereo unspecified) | 1% |
| CCN(CC1CCOC1)C(=O)c1ccn(-c2cc(C)ccc2OC)n1 (stereo unspecified) | 6.16% |
| CCN(CC)S(=O)(=O)c1ccc(CNc2cc(C)nc(C)n2)cc1 | -5.83% |
| OCC(O)CSCc1cn(-c2ccc(Cl)c(Cl)c2)nn1 (stereo unspecified) | 8.55% |
| O=S(=O)(C1CC1)N1CCCn2nnc(Cn3cccc3)c2C1 | 9.39% |
| O=S(=O)(c1cccs1)N1Cc2nc(COCC3CC3)oc2C1 | -109% |
| Cc1nc(N2CCOCC2)nc2c1CCN(C(=O)C1(C#N)CC1)CC2 | -117% |
| O=C([C@@H]1CCO[C@@H]2CCN(CC3CCOCC3)C[C@H]21)N1CCCC1 | -114% |
| Cc1ncnc2c1CCN(S(=O)(=O)C1CC1)CC2 | -108% |
| c1ccc(CNc2ncc(CN3CCCN4CCC[C@H]4C3)cn2)cc1 | -9.53% |
| COc1ccc(CN(C)c2ccc(-c3nccn3C)nn2)cc1OC | -3.32% |
| O=C(NCc1ccncc1)C1CN(c2nc3ccccc3s2)CCN1 (stereo unspecified) | -105% |
| O=C(c1ccc(CN2CCCCC2)cc1)N1Cc2cnn(CCO)c2C1 | 12.6% |
| O=C(c1ccc(S(=O)(=O)NCCc2ccccn2)cc1)N1CCCC1 | 13.2% |
| CCCC(CNc1cc(C(C)C)nc2ccnn12)N(C)C (stereo unspecified) | 5.6% |
| O=C(O)[C@@H]1CN(CC(=O)N2CCCCC2)C[C@H]1c1ccc(F)cc1 | -3.95% |
| CC(C)(N)c1cn(C2CCN(c3ncccc3Cl)CC2)nn1 | -48% |

| Compound | cytotoxicity at 10 µM |
| --- | --- |
| COC1CCN(S(=O)(=O)N2CC(c3ccccc3)C(C)(C)C2)CC1 (stereo unspecified) | 3.64% |
| O=C(c1cnc(Nc2ccccc2)nc1)N1CCC2(CCNCC2)CC1 | -5.96% |
| CN(Cc1cnn(C)c1)Cc1nc(CCc2ccccc2)no1 | -26.1% |
| CCN(CC)C(CNCc1ccc(C)o1)c1ccco1 (stereo unspecified) | 3.23% |
| Cc1cc2cccc(C(=O)N3CCOC4(CNCCOC4)C3)c2o1 (stereo unspecified) | -2.21% |
| c1ccc(-n2cnnc2CCCN2CCOCC2)cc1 | -1.16% |
| Cc1nc(CN2CCCCC2CCc2ccc(O)cc2)no1 (stereo unspecified) | 1.18% |
| COc1ccc(F)c(CN2CCCC3(CCN(C(=O)CSC)C3)C2)c1 (stereo unspecified) | 0.15% |
| COc1ccc(CCC(=O)N2CCNCC2C(=O)N2CCOCC2)cc1 (stereo unspecified) | 4.34% |
| CC(C)[C@@H]1CN(Cc2ccccc2C#N)C[C@H]1N(C)C | -18.7% |
| Cc1ccc(O)c(CN2CCn3nc(C(=O)N4CCCC4)cc3C2)n1 | 1.5% |
| CCCc1nc(CN2CCCCC2Cn2cncn2)cs1 (stereo unspecified) | -5.61% |
| Cc1nc2cc(O)nn2c(C)c1CCC(=O)NCCc1nccn1C | -0.84% |
| Cc1cccc(OCCN2CCN(Cc3noc(C)n3)CC2)c1 | -8.78% |
| CS(=O)(=O)NCC1CCCCN1C(=O)c1cccc(C(F)(F)F)c1 (stereo unspecified) | -2.02% |
| CCn1ccnc1CN1CCN(C(C)C(=O)N2CCCCCC2)CC1 (stereo unspecified) | -7.01% |
| CS(=O)(=O)NC(=O)c1nnn(-c2cccc(F)c2)c1C1CC1 | -3.9% |
| Cc1cnn(CC2CN(Cc3nnc(C(C)C)o3)CCO2)c1 (stereo unspecified) | -2.55% |
| O=C(CSc1ccc(Br)cc1)NS(=O)(=O)c1ccc2c(c1)OCCO2 | -5.51% |
| CCNC(c1cccnc1)c1ccc(F)cc1F (stereo unspecified) | -2.34% |
| O=C(CCc1ccccn1)N1CCN(C(=O)CC2CCCCC2)CC1 | -1.8% |
| O=C(Cc1ccc(-n2cccn2)cc1)N1CCCC(n2cccn2)C1 (stereo unspecified) | 4.6% |
| O=C(Cc1ccc2c(c1)OCCO2)N1CCCC(n2ccnc2)C1 (stereo unspecified) | 3.8% |

| Compound | cytotoxicity at 10 µM |
| --- | --- |
| Cc1ccc(CN(CCCN2CCOCC2)Cc2cncn2C)o1 | -40.3% |
| COc1ncc(CN(CCCN2CCOCC2)Cc2ccc(C)o2)cn1 | -33% |
| Cc1ccc2c(n1)N(CC1CC1)CCN(C(=O)NC1CC1)C2 | -3.09% |
| CCOCC1c2c(cnn2CC2CC2)CCN1Cc1nccs1 (stereo unspecified) | 85.9% |
| Cc1occc1C(=O)N1CCO[C@H]2[C@H](OCc3ccccn3)CC[C@@H]21 | -104% |
| CC(C)NC(=O)N1CCN(CC2CC2)c2ncccc2C1 | -108% |
| O=C(NCC1CC1)[C@H]1C[C@@H]2CCN(Cc3ccc4c(c3)OCO4)C[C@@H]2O1 | -0.208% |
| CC(C)CN1CCC(c2nc3ccc(NC(C)C)cn3n2)CC1 | 1.13% |
| CN(C)C(=O)c1n[nH]c2c1CN(CC1CCC1)C2 | -2.22% |
| Cc1noc(C)c1CN1CCC2(CC1)CC(Oc1cccnc1)C2 | 23.2% |
| CN(C)CCO[C@H]1CN(Cc2ccco2)[C@@H]2COC[C@H]12 | -98.2% |
| COc1ccc(CNC(Cc2cccs2)c2nc(C)c(C)s2)cc1OC (stereo unspecified) | -3.32% |
| O=C(Cc1cccs1)N1C[C@H]2CN(CC3CCCO3)CC[C@H]2C1 (stereo partly specified) | 4.96% |
| c1cncc(CN2Cc3nccn3CC(Cn3cccn3)C2)c1 (stereo unspecified) | -102% |
| Fc1cnccc1CN1CCCC2(CCN(c3ncccn3)CC2)C1 | -112% |
| O=C(NCc1cnc2n1CCN(Cc1nccs1)CC2)C1CCC1 | 0.588% |
| Fc1cnc(N2CCO[C@H]3CN(CC4CCCCC4)C[C@H]32)nc1 | 6.61% |
| O=C([C@H]1CCCO1)N1CCN(CCn2cccn2)c2ncccc2C1 | -106% |
| Cc1cnc(CN2C[C@H]3CC(Oc4ccccc4)C[C@H]3C2)cn1 (stereo partly specified) | -24.3% |
